# Bioassay records: PubChem, several laboratories
# Vif imaging: HIV Vif self-association inhibitors, primary screen, imaging, HEK293T, single point. inhibition, % at 7.49 µM. HEK293T cells, Vif self-association by quenched fluorescence, 24 h. 0.35% of 340,000 active; in the data active means inhibition above about 50%, passing the limit was not always enough; inconclusive means no clear call, values can overlap the other calls; inactive means below about 31%
# T cell HTS: modulators of CD8 T cell-vesicle binding, primary screen, mouse 2C CD8+ T cells, flow cytometry; 2C CD8+ T cell-vesicle binding; hits give low values; response (vesicle binding), % at 7 µM; 0.068% of 330,000 active;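 active means response, share of CD8 T cells binding vesicles, and their 90th percentile fluorescence all below set limits, cut at about 80% in these data, passing the limit was not always enough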;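 further: values below 100% mean blocked vesicle binding to the CD8+ T cells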
#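 Assay system – 2C mouse CD8+ T cells · Also added – QL9-loaded Drosophila micro-vesicles · Timing – Cell–vesicle co-incubation 1.5 h at 37 °C, staining 20 min on ice · Signal – flow cytometry of vesicle-bound cells · Measure – percent CD8+ FL2 mean versus row control · Controls – Peptide-free naked vesicles (low) and QL9 vesicles with 0.7% DMSO vehicle (high)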
# Myeloid diff MLP: induction of myeloid progenitor differentiation, primary screen, cell-based, flow cytometry, MLPCN library; ER-HoxA9 myeloid progenitors, lysozyme-GFP differentiation; calls only at 10 µM; 1% of 360,000 active; AID 624256, 2012;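 active means normalized GFP-positive differentiation at or above the plate's own cutoff, the solvent-only control mean plus 3 SD; inconclusive means no clear call, values can overlap the other calls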;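 further: cells exposed to compound for four days before flow analysis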
# Pemphigus Ab inh: inhibitors of pemphigus antibody binding to DSG3, primary screen, biochemical, bead-based, flow cytometry, scFv-GFP; 0.48% of 310,000 active; DSG3-coupled beads, scFv-anti-DSG3-GFP binding; hits give low values; binding (percent of control), % at 10 µM;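 active means binding more than 3 SD below its plate's average and above zero; inconclusive means below that plate limit but binding exactly zero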;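 further: hits lower antibody fragment binding to DSG3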
# Target sequence (P32926 whole entry, looked up, the tested form may be a part): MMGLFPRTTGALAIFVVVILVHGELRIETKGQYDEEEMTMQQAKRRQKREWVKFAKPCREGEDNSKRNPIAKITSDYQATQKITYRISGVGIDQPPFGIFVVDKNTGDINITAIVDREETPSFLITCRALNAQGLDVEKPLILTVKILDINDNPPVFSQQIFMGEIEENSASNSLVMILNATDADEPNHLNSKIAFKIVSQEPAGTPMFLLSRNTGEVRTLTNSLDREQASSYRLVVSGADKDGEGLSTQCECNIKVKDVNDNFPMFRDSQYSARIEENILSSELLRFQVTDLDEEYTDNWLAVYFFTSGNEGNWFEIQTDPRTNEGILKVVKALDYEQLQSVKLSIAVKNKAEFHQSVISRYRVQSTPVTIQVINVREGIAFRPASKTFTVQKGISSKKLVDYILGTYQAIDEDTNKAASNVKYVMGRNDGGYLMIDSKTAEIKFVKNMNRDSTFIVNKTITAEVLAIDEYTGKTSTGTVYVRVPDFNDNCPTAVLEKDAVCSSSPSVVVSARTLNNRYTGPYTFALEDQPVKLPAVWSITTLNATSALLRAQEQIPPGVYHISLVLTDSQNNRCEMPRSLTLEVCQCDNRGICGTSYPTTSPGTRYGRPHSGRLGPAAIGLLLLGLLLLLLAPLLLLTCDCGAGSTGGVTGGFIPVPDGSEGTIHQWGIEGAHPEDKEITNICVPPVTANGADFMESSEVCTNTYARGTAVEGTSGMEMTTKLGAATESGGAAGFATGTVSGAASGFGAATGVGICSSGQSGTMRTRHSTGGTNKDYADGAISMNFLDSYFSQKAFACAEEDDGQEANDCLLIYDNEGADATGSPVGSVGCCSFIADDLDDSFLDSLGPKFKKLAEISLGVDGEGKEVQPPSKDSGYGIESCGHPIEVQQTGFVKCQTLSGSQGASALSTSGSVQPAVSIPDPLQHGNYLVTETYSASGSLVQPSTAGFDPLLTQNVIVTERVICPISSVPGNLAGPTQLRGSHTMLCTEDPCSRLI
# Starred values were filed as active, the others as inactive; i = inactive; ? = inconclusive; . = no result shown; + = active, no number; ! = not active in a repeat. This is a sample that favours compounds with a hit; in the whole collection about 1.7% have one here.
SMILES,Vif imaging,T cell HTS,Myeloid diff MLP,Pemphigus Ab inh
CC[C@]12c3[nH]c4ccccc4c3CCN1C(=O)C(CC(=O)NCCCn1ccnc1)C[C@@H]2C(=O)N1CCN(C(=O)C2CC2)CC1 (some centres not stated),.,210,+,113
O=C1CCN(Cc2ccc(O)cc2)CCN1[C@H](CO)Cc1ccccc1,54*,554,i,100
CSCCC(NC(=O)c1ccccc1Br)C(=O)NCC1CCCCC1 (configuration not stated),3,356,+,106*
O=C(O)C1CCCCC1C(=O)NCCCn1ccnc1 (configuration not stated),0,365,i,98
NC(=O)c1ccc(C(F)(F)F)cn1,-2,368,i,102
Cc1ccc(NC(=O)c2ccc(NS(=O)(=O)c3cccc4cccnc34)cc2)cc1,0,110,i,121
S=c1[nH]nc(COc2ccccc2)n1/N=C/C=C/c1ccco1,-1,324,i,81*
Cc1ccc(C)c(NC(=O)CN(C)C(=O)c2cccc(S(=O)(=O)N3CCCC3)c2)c1,53*,.,i,94
N#CC1=C(N)Oc2cc(N)ccc2C1c1ccsc1 (configuration not stated),-9,238,i,95
Nc1ccc2nc(CCCCCCc3nc4ccc(N)cc4[nH]3)[nH]c2c1,1,455,i,65*
CS(=O)(=O)Nc1cccc(NC(=O)C2Cc3c(-c4cccc(F)c4)ccnc3O2)c1 (configuration not stated),.,.,+,.
C=Cc1c(C)c2cc3[nH]c(cc4nc(cc5nc(cc1[nH]2)C(C)=C5CCC(=O)O)C(CCC(=O)O)=C4C)c(C)c3C=C,-1,74,i,25*!
COc1ccc(-c2ccc(C(=O)NCc3ccccc3)c3occc23)c(C)c1,?,.,i,.
CN(Cc1ccccc1)Cc1nc2c([nH]1)c(=O)n(C)c(=O)n2C,-5,315,+,?
COc1ccc(/C=C2\C(=O)N(Cc3ccc(F)cc3)CC(=O)N2Cc2ccccc2)cc1,1,465,i,108
O=C(O)CS(=O)(=O)c1ccc(C(F)(F)F)cn1,6,221,+,105
CC1CN(C(=O)CCC(=O)NCCCN2CCN(Cc3ccccc3)CC2)c2cc(Cl)ccc2O1 (configuration not stated),-2,392,i,107
COc1ccccc1/C=C\C(=O)NCC(=O)N/N=C/c1cccc(OC)c1O,-7,466,i,.
CN(C)S(=O)(=O)c1cc(NC(=O)CSc2cccc[n+]2[O-])ccc1Cl,-1,295,i,94
O=C(Nc1ccc(Nc2ccncc2)cc1)c1ccc(Nc2ccnc3ccc([N+](=O)[O-])cc23)cc1,-2,.,i,60*
CCNC(=O)C1(C)CCCN(Cc2csc(-c3ccccc3)n2)C1 (configuration not stated),-9,.,i,.
C=CCN1C(=O)/C(=C/c2ccc(-c3ccc(F)cc3)o2)SC1=S,82*,372,i,106
CN(C)c1ccc(/C=C2\N=C(c3ccc(Cl)c([N+](=O)[O-])c3)NC2=O)cc1,-1,208,+,114
CCc1ccc(/C=C2/SC(=S)N(CCC(=O)Nc3ccc(C(=O)O)cc3)C2=O)cc1,3,289,i,.
O=C(c1ccco1)N1CCN(c2ncnc3c2nnn3Cc2ccccc2Cl)CC1,60*,206,i,108
Cc1ccc(C(=O)NC2CCC(C)CC2)s1 (configuration not stated),-4,103,i,99
CCCC(=O)N1CCCC(c2cc(C(=O)Nc3ccccc3)no2)C1 (configuration not stated),2,.,i,.
